Data published in paper PMC4390068 (Medicinal chemistry research : an international journal for …, 2014).
“Also recorded” adds a separate entry of the source. Like-named read-outs stand apart in the source and are kept apart here.

Key:
[1] = system: LPS-activated BV-2 microglial cells; test: NO; format: cell-based, murine; details: for IC50: read-out: LPS-NO2 IC50
[2] = Cell viability by resazurin; format: cell-based; details: mouse
[3] = system: iNOS protein expression in LPS-activated BV-2 microglial cells; test: Inducible NOS protein expression by immunohistochemistry; format: cell-based, murine; details: LPS-activated BV-2 cells; 4.4 and 8.9 µM chalcone (1)
Procedure, shortened: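 LPS (E. coli O111:B4, 1 µg/ml, 24 h) activated BV-2 cells at 0.5 × 10^6 cells/ml in phenol-red-free DMEM with 5 % FBS and 3 mM L-glutamine. Test compound came from DMSO stock diluted in HBSS + 5 mM HEPES pH 7.4, with final DMSO <0.5 %. Cells were fixed (4 % paraformaldehyde), permeabilised (0.1 % Triton X-100/PBS) and given rabbit N-terminal anti-iNOS, then Alexa Fluor 488 anti-rabbit (each 2 h, 37 °C), with propidium iodide counterstain and confocal imaging. Dexamethasone 1 µM served as comparator.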

[4] = system: LPS-stimulated BV-2 microglia cells; test: Inflammatory cytokines Multi-Analyte ELISArray MEM-004A; format: cell-based, murine; details: LPS-activated BV-2 cells, 24 h supernatant
Procedure, shortened: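 BV-2 cells were activated with E. coli O111:B4 LPS (1 µg/ml) plus test compound (final DMSO <0.5 %). Supernatants taken at 24 h were stored at −20 °C, then incubated with capture antibodies and mixed antigen standards (2 h, RT), biotinylated detection antibodies (1 h, RT), avidin–HRP (30 min) and development reagent. Absorbance was read at 450 nm, corrected at 570 nm. Results are % of LPS controls, mean ± STD, n = 2, Student's t test.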

## COc1cc(/C=C/C(=O)c2ccc(OC)c(OC)c2O)cc(OC)c1OC [Compound 1, 2′-hydroxy-3,4,5,3′,4′-pentamethoxychalcone]
[1]; BV-2 cells, LPS 1 µg/ml
  NO inhibition / anti-inflammatory effect (in words): complete inhibition of NO
[2]; BV-2 microglial cells
  CC50: 18.3 µM
[3]
  iNOS protein expression: reducing iNOS protein expression; also recorded: reduction of iNOS protein
[4]
  IL-1α production and release: attenuated
  IL-6 production and release: attenuated
  IL-10 production and release: attenuated

## COc1cc(/C=C/C(=O)c2ccccc2O)cc(OC)c1OC [Compound 2, 2′-hydroxy-3,4,5-trimethoxychalcone]
[1]; BV-2 cells, LPS 1 µg/ml, 24 h, regression of min. 5 concentrations below 40 µM, n = 4
  IC50: 2.2 µM

## C[C@@H]1C[C@H]2[C@@H]3CCC4=CC(=O)C=C[C@]4(C)[C@@]3(F)[C@@H](O)C[C@]2(C)[C@@]1(O)C(=O)CO [Dexamethasone, reference compound]
[2]
  CC50: > 50 µM

## CC(=N)NCCCC[C@H](N)C(=O)O [L-NIL, L-N6-(1-iminoethyl)lysine, reference compound]
[1]; Mus musculus, BV-2, 24 h
  IC50: 3.1 µM
